Experimental data reported in ChEMBL document CHEMBL2177065, “14-Alkoxy- and 14-acyloxypyridomorphinans: μ agonist/δ antagonist opioid analgesics with diminished tolerance and dependence side effects” (J Med Chem, 2012).
pEC50, pKi: −log10 of the molar value. Calls of active or inactive are those of the source. The rule behind the calls is not given here.

Legend:
Homo sapiens [1] = organism: Homo sapiens; test: Selectivity ratio of Ki for human kappa opioid receptor to Ki for human delta opioid receptor
Mu-type opioid receptor [2] = target: T1, Mu-type opioid receptor (Homo sapiens, UniProt P35372); test: Displacement of [3H]DAMGO from human mu opioid receptor expressed in CHO cells by scintillation counting analysis; format: cell-based
T1 sequence (P35372 whole entry): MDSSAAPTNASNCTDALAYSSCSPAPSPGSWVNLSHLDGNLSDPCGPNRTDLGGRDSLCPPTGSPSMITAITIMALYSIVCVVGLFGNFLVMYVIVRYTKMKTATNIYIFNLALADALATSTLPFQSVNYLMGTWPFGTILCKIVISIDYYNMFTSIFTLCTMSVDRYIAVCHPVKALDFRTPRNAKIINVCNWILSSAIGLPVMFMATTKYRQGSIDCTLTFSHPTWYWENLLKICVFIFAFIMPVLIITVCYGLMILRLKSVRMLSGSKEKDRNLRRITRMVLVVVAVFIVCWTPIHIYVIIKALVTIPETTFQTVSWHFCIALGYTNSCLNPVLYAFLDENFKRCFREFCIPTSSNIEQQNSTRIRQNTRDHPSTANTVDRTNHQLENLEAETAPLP

[3] = target: T2, Kappa-type opioid receptor (Homo sapiens, UniProt P41145); test: Agonist activity at human kappa opioid receptor expressed in CHO cells assessed as [35S]GTPgammaS binding by scintillation counting analysis; format: functional, cell-based
T2 sequence (P41145 whole entry): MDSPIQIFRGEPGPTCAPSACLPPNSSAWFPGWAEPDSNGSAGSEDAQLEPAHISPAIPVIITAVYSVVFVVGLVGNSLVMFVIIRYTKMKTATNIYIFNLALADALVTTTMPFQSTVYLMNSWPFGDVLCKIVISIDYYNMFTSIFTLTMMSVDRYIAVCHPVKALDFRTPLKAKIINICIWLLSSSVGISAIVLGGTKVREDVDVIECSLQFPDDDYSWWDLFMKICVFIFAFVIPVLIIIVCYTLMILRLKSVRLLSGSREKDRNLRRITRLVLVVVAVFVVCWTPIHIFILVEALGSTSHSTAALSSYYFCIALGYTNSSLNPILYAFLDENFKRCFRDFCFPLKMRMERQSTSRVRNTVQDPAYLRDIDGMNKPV
In short: (§1)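 Human KOR or MOR in CHO cell membranes (50 µg protein), 3 h at 25 °C, pH 7.4 Tris buffer with 100 mM NaCl, 10 mM MgCl2, 1 mM EDTA, 1 mM DTT, 0.1% BSA, GDP 40 µM and [35S]GTP-γ-S 50 pM. Stimulation = (S−B)/B×100, with Emax relative to U69,593 (KOR) or DAMGO (MOR). Curves were ten points, ≥3 experiments pooled. Antagonist Ke was taken from the shift in standard agonist EC50.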

Mu-type opioid receptor [4] = target: T1, Mu-type opioid receptor; test: Agonist activity at human mu opioid receptor expressed in CHO cells assessed as [35S]GTPgammaS binding by scintillation counting analysis relative to DAMGO; format: functional, cell-based; in short: as §1
[5] = target: T2, Kappa-type opioid receptor; test: Agonist activity at human kappa opioid receptor expressed in CHO cells assessed as [35S]GTPgammaS binding by scintillation counting analysis relative to U69,593; format: functional, cell-based; in short: as §1
[6] = test system: Delta-type opioid receptor; test: Antagonist activity at delta opioid receptor expressed in rat/mouse NG108-15 cells assessed as [35S]GTPgammaS binding by scintillation counting analysis; format: functional, cell-based
In short: as §1, with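 “NG108-15” for “Human KOR or MOR in CHO”, “pM. Nonspecific binding with 40 µM GTP-γ-S; filtration and scintillation counting.” for “pM.”, “DADLE.” for “U69,593 (KOR) or DAMGO (MOR).”, “pooled.” for “pooled. Antagonist”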

[7] = target: T2, Kappa-type opioid receptor; test: Displacement of [3H]U69,593 from human kappa opioid receptor expressed in CHO cells by scintillation counting analysis; format: cell-based
[8] = Agonist activity at delta opioid receptor expressed in rat/mouse NG108-15 cells assessed as [35S]GTPgammaS binding by scintillation counting analysis relative to DADLE; format: functional, cell-based
In short: as §1, with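 “NG108-15” for “Human KOR or MOR in CHO”, “pM. Nonspecific binding with 40 µM GTP-γ-S; filtration and scintillation counting.” for “pM.”, “DADLE.” for “U69,593 (KOR) or DAMGO (MOR).”, “pooled.” for “pooled. Antagonist”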

[9] = target: Delta-type opioid receptor (Homo sapiens, UniProt P41143); test: Displacement of [3H]DADLE from human delta opioid receptor expressed in CHO cells by scintillation counting analysis; format: cell-based
Sequence of Delta-type opioid receptor (Homo sapiens, UniProt P41143) (P41143 whole entry): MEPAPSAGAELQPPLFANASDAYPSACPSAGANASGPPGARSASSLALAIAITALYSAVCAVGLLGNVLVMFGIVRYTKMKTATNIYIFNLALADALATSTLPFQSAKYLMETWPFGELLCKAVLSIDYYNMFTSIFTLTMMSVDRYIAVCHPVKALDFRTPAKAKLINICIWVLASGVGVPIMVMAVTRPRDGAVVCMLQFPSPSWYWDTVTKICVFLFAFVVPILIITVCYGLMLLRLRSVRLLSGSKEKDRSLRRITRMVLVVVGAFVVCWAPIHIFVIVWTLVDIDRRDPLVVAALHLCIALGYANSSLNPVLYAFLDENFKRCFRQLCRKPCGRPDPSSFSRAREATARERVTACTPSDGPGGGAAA

Mu-type opioid receptor [10] = target: T1, Mu-type opioid receptor; test: Agonist activity at human mu opioid receptor expressed in CHO cells assessed as [35S]GTPgammaS binding by scintillation counting analysis; format: functional, cell-based; in short: as §1
Homo sapiens [11] = organism: Homo sapiens; test: Selectivity ratio of Ki for human mu opioid receptor to Ki for human delta opioid receptor
[12] = target: T2, Kappa-type opioid receptor; test: Agonist activity at human kappa opioid receptor expressed in CHO cells assessed as [35S]GTPgammaS binding at 10 uM by scintillation counting analysis; format: functional, cell-based; in short: as §1
[13] = test system: Delta-type opioid receptor; test: Agonist activity at delta opioid receptor expressed in rat/mouse NG108-15 cells assessed as [35S]GTPgammaS binding at 10 uM by scintillation counting analysis; format: functional, cell-based
In short: as §1, with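 “NG108-15” for “Human KOR or MOR in CHO”, “pM. Nonspecific binding with 40 µM GTP-γ-S; filtration and scintillation counting.” for “pM.”, “DADLE.” for “U69,593 (KOR) or DAMGO (MOR).”, “pooled.” for “pooled. Antagonist”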

Mu-type opioid receptor [14] = target: T1, Mu-type opioid receptor; test: Agonist activity at human mu opioid receptor expressed in CHO cells assessed as [35S]GTPgammaS binding at 10 uM by scintillation counting analysis; format: functional, cell-based; in short: as §1

Structure (SMILES) | Ratio Ki (Homo sapiens [1]) | pKi (Mu-type opioid receptor [2]) | pEC50 [3] | Emax (Mu-type opioid receptor [4]) [%] | Emax [5] [%] | Ke [6] [nM] | pKi [7] | Emax [8] [%] | pKi [9] | pEC50 (Mu-type opioid receptor [10]) | Ratio Ki (Homo sapiens [11]) | Activity [12] | Activity [13] | Activity (Mu-type opioid receptor [14])
CN1CC[C@]23c4c5ccc(O)c4O[C@H]2c2ncc(-c4ccc(Cl)cc4)cc2C[C@@]3(OC(=O)CCc2ccccc2)[C@H]1C5 | 4.6 | 9.03 | 6.87 | 105 | 16 | 1.64 | 8.36 | 59 | 9.02 | 7.32 | 0.98 |  |  | 
O=C(O[C@@]12Cc3cc(-c4ccc(Cl)cc4)cnc3[C@@H]3Oc4c(O)ccc5c4[C@@]31CCN(CC1CC1)[C@@H]2C5)c1ccccc1 | 1.3 | 6.72 |  |  |  | 218 | 6.93 |  | 7.06 |  | 2.2 | inactive | inactive | inactive
Oc1ccc2c3c1O[C@H]1c4ncc(-c5ccc(Cl)cc5)cc4C=C4[C@@H](C2)N(CC2CC2)CC[C@]431 | 2.2 | 7.89 |  |  |  | 0.58 | 8.22 |  | 8.57 |  | 4.8 | inactive | inactive | inactive
Oc1ccc2c3c1O[C@H]1c4ncc(-c5ccc(Cl)cc5)cc4C[C@@]4(OC/C=C/c5ccccc5)[C@@H](C2)N(CC2CC2)CC[C@]314 | 0.89 | 8.52 |  |  |  |  | 8.48 |  | 8.43 |  | 0.81 |  | inactive | inactive
O=C(Cc1ccccc1)O[C@@]12Cc3cc(-c4ccc(Cl)cc4)cnc3[C@@H]3Oc4c(O)ccc5c4[C@@]31CCN(CC1CC1)[C@@H]2C5 | 2.3 | 8.98 | 7.59 |  | 34 | 0.37 | 8.51 |  | 8.88 |  | 0.78 |  | inactive | inactive
CN1CC[C@]23c4c5ccc(O)c4O[C@H]2c2ncc(-c4ccc(Cl)cc4)cc2C[C@@]3(OC(=O)c2ccccc2)[C@H]1C5 | 6.6 | 7.08 |  | 55 |  | 45 | 6.95 |  | 7.77 | 5.34 | 4.9 | inactive | inactive | 
CO[C@@]12Cc3cc(-c4ccc(Cl)cc4)cnc3[C@@H]3Oc4c(O)ccc5c4[C@@]31CCN(CC1CC1)[C@@H]2C5 | 2.8 | 7.38 |  |  |  |  | 8.27 |  | 8.71 |  | 22 |  | inactive | inactive
CN1CC[C@]23c4c5ccc(O)c4O[C@H]2c2ncc(-c4ccc(Cl)cc4)cc2C[C@@]3(OCc2ccccc2)[C@H]1C5 | 28 | 8.33 | 6.67 | 119 | 32 | 4.54 | 7.31 | 52 | 8.75 | 6.52 | 2.6 |  |  | 
O=C(CCc1ccccc1)O[C@@]12Cc3cc(-c4ccc(Cl)cc4)cnc3[C@@H]3Oc4c(O)ccc5c4[C@@]31CCN(CC1CC1)[C@@H]2C5 | 2.9 | 8.59 | 7.89 |  | 25 | 1.86 | 7.92 |  | 8.38 |  | 0.62 |  | inactive | inactive
Oc1ccc2c3c1O[C@H]1c4ncc(-c5ccc(Cl)cc5)cc4C[C@@]4(OCc5ccccc5)[C@@H](C2)N(CC2CC2)CC[C@]314 | 2.8 | 8.07 | 7.57 |  | 15 | 0.64 | 8.27 |  | 8.72 |  | 4.4 |  | inactive | inactive
